Results taken from ChEMBL document CHEMBL4321819, “Simple Structural Modifications Converting a Bona fide MDM2 PROTAC Degrader into a Molecular Glue Molecule: A Cautionary Tale in the Design of PROTAC Degraders” (J Med Chem, 2019).
The source made the active and inactive calls. The rule behind the calls is not given here.

Tests used:
[1] = Antiproliferative activity against human RS4:11/IRMI-2 cells harboring p53 hotspot mutation Y236H/R249G assessed as MDM2-independent cell growth inhibition after 4 days by WST-8 assay; type: functional, cell-based; conditions: RS4-11, 96 h
Method in brief: (§1)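 Leukemia cells seeded at 10000–20000 cells/well, breast cancer lines at 5000–10000 cells/well. Serially diluted compound added, then 4 days at 37 °C, 5% CO2. Growth read with WST-8 reagent after at least 1 h, absorbance at 450 nm. RS4;11, MOLM-13 and breast lines were grown in RPMI 1640; MV-4-11 and HL-60 in IMDM; all with 10% FBS. Mean ± SE, at least three independent experiments.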

[2] = biological target: E3 ubiquitin-protein ligase Mdm2 (Homo sapiens, UniProt Q00987); assay: Displacement of PMDM6-F fluorescent probe from human recombinant His-tagged MDM2 (1 to 118 residues) after 15 mins by fluorescence polarization assay
Method in brief: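 Recombinant human His-tagged MDM2 (residues 1–118) with a FAM-labelled p53-based peptide as fluorescent probe; competitive fluorescence-polarization binding. Mean ± standard error from at least three independent experiments.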

[3] = test system: RS4-11; assay: Antiproliferative activity against human RS4:11 cells expressing wild type p53 assessed as MDM2-independent cell growth inhibition after 4 days by WST-8 assay; type: functional, cell-based; conditions: RS4-11, 96 h; method in brief: as §1
[4] = biological target: T1, Protein cereblon/Eukaryotic peptide chain release factor GTP-binding subunit ERF3A/DNA damage-binding protein 1/Cullin-4A (Homo sapiens) (UniProt Q96SW2+Q16531+Q13619+P15170); assay: Protac activity at GSPT1/CUL4/DDB1/CRBN in human RS4:11/IRMI-2 cells harboring p53 hotspot mutation Y236H/R249G assessed as decrease in GSPT1 protein level after 2 hrs by Western blot analysis; type: cell-based
Method in brief: (§2)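 RS4;11 (wild-type p53) or RS4;11/IRMI-2 (MDM2 inhibitor-resistant derivative, mutant p53) cells kept in RPMI 1640 with 10% FBS at 37 °C, 5% CO₂. 2×10^6 cells/well treated at the indicated concentrations and times, then lysed in ice-cold lysis buffer with protease inhibitor. GSPT1 detected by Western blot with a specific antibody.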

[5] = test system: RS4-11; assay: Antiproliferative activity against human RS4:11 cells expressing wild type p53 assessed as cell growth inhibition after 4 days by WST-8 assay; type: functional, cell-based; conditions: RS4-11, 96 h; method in brief: as §1
[6] = Antiproliferative activity against human RS4:11/IRMI-2 cells harboring p53 hotspot mutation Y236H/R249G assessed as cell growth inhibition after 4 days by WST-8 assay; type: functional, cell-based; conditions: RS4-11, 96 h; method in brief: as §1
[7] = biological target: T1, Protein cereblon/Eukaryotic peptide chain release factor GTP-binding subunit ERF3A/DNA damage-binding protein 1/Cullin-4A (Homo sapiens); assay: Protac activity at GSPT1/CUL4/DDB1/CRBN in human RS4:11 cells expressing wild type p53 assessed as decrease in GSPT1 protein level after 2 hrs by Western blot analysis; type: cell-based; method in brief: as §2
[8] = biological target: Eukaryotic peptide chain release factor GTP-binding subunit ERF3A (Homo sapiens, UniProt P15170); assay: Induction of GSPT1 degradation in human RS4:11 cells measured after 24 hrs by Western blot analysis; type: cell-based
[9] = test system: MDA-MB-468; assay: Antiproliferative activity against human MDA-MB-468 cells assessed as cell growth inhibition after 4 days in presence of control siRNA for 3 days followed by compound treatment by WST-8 assay; type: functional, cell-based
[10] = test system: MDA-MB-231; assay: Antiproliferative activity against human MDA-MB-231 cells transfected with CRBN siRNA LQ-021086-10-0002 assessed as cell growth inhibition after 4 days by WST-8 assay; type: functional, cell-based; conditions: MDA-MB-231, 72 h, in the assay text read “after 3 days” for “after 4 days”
Method in brief: (§3)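 MDA-MB-231 or MDA-MB-468 cells transfected for 2 days using Lipofectamine RNAiMAX with MDM2 siRNA, one of two CRBN siRNAs, or non-targeting control siRNA. Compound then added and growth read by WST-8 at 450 nm.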

[11] = test system: MDA-MB-231; assay: Antiproliferative activity against human MDA-MB-231 cells transfected with CRBN siRNA LQ-021086-11-0002 assessed as cell growth inhibition after 4 days by WST-8 assay; type: functional, cell-based; conditions: MDA-MB-231, 96 h; method in brief: as §3
[12] = test system: MDA-MB-468; assay: Antiproliferative activity against human MDA-MB-468 cells transfected with CRBN siRNA LQ-021086-10-0002 assessed as cell growth inhibition after 4 days by WST-8 assay; type: functional, cell-based; conditions: MDA-MB-468, 96 h; method in brief: as §3
[13] = test system: MDA-MB-231; assay: Antiproliferative activity against human MDA-MB-231 cells assessed as cell growth inhibition after 4 days in presence of control siRNA for 3 days followed by compound treatment by WST-8 assay; type: functional, cell-based
[14] = test system: MDA-MB-468; assay: Antiproliferative activity against human MDA-MB-468 cells transfected with CRBN siRNA LQ-021086-11-0002 assessed as cell growth inhibition after 4 days by WST-8 assay; type: functional, cell-based; conditions: MDA-MB-468, 96 h; method in brief: as §3

E3 ubiquitin-protein ligase Mdm2, sequence (Q00987 whole entry, the tested form may be a part): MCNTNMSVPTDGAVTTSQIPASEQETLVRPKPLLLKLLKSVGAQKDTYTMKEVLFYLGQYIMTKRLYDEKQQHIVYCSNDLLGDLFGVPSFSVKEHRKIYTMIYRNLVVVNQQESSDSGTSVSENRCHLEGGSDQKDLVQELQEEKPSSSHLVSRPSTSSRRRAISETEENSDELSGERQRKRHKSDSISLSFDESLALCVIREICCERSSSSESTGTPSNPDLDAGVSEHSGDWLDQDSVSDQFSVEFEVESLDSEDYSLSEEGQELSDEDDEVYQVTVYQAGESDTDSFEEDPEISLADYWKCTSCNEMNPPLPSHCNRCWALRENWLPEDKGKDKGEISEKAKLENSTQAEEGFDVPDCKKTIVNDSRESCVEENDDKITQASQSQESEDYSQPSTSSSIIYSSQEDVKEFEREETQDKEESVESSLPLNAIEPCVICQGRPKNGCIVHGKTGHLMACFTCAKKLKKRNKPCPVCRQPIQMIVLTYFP
T1 sequence (P15170 whole entry, looked up): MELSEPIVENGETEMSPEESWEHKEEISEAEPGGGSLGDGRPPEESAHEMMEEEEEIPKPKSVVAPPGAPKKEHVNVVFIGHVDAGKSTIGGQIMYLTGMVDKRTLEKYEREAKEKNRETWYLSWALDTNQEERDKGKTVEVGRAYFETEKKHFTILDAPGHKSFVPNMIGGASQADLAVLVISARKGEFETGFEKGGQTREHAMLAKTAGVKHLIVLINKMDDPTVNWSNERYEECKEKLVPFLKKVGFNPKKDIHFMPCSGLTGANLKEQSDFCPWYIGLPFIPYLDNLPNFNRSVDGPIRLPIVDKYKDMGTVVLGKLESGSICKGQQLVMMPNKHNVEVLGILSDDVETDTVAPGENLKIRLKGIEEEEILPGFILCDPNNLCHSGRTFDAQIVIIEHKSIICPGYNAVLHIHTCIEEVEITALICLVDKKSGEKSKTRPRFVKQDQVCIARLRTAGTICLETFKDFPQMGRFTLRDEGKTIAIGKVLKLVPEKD
T1 sequence (Q13619 whole entry, looked up): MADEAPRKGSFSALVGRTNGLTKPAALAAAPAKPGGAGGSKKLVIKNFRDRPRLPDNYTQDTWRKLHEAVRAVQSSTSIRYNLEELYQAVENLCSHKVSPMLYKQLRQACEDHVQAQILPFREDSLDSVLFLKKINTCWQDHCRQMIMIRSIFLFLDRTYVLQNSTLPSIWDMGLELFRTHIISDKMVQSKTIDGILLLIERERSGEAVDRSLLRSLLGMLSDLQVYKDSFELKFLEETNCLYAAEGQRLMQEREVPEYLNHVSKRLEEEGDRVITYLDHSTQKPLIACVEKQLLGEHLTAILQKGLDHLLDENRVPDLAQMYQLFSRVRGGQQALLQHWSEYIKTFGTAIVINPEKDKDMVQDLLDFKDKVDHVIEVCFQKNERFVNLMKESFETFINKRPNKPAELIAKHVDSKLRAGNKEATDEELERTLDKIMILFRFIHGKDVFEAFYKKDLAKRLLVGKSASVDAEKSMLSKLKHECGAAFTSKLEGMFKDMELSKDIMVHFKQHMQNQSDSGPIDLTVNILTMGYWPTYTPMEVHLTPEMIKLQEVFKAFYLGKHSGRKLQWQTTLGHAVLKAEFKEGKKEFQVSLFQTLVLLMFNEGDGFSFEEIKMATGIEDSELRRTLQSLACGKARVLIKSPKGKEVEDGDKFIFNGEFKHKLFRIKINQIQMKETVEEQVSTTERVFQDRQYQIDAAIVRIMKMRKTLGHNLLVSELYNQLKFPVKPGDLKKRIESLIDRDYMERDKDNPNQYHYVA
T1 sequence (Q16531 whole entry, looked up): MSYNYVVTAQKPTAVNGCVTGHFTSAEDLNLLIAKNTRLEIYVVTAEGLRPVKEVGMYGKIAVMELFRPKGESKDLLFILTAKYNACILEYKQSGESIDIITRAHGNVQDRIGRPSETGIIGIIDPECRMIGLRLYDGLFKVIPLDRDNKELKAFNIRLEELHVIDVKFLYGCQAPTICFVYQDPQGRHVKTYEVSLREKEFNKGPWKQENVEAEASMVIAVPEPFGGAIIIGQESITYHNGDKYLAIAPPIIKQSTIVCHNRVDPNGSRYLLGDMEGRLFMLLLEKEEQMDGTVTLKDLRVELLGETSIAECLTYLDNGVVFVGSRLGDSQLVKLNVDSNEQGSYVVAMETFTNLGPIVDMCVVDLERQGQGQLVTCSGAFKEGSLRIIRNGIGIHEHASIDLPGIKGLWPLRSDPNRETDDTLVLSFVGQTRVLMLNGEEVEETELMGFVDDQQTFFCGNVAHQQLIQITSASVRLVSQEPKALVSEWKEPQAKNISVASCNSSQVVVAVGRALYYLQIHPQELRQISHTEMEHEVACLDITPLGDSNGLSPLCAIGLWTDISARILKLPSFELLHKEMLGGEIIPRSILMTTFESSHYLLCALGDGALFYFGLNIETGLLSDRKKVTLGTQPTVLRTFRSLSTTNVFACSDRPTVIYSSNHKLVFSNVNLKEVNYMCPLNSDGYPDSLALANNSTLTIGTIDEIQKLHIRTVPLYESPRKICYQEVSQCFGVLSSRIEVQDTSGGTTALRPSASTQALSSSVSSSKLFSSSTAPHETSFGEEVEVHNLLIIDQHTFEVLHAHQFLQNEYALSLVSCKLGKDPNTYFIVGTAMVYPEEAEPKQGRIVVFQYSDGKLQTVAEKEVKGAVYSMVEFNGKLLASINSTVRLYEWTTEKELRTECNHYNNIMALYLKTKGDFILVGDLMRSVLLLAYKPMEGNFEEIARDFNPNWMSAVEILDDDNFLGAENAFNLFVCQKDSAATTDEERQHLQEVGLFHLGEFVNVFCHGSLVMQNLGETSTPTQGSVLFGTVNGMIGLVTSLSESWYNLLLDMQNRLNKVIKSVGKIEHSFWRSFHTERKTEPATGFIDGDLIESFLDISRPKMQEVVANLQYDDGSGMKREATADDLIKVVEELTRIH
T1 sequence (Q96SW2 whole entry, looked up): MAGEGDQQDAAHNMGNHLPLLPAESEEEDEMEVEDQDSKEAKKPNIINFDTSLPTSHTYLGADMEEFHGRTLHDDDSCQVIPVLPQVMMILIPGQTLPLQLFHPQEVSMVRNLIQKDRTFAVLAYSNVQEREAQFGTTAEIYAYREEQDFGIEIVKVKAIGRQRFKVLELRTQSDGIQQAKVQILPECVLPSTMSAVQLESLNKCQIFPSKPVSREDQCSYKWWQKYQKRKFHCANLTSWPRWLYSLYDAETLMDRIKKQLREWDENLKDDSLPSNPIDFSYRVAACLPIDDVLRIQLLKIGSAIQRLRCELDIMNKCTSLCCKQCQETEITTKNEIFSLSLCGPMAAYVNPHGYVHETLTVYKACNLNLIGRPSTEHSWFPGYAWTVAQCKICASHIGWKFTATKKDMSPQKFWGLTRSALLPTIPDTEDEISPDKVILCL
Eukaryotic peptide chain release factor GTP-binding subunit ERF3A, sequence (P15170 whole entry): as the sequence (P15170 whole entry, looked up) above

| SMILES | IC50 [2] | IC50 [3] | IC50 [1] | Activity [4] | IC50 [5] | IC50 [6] | Activity [7] | further results |
| --- | --- | --- | --- | --- | --- | --- | --- | --- |
| O=C1CCC(N2Cc3c(CCCOCCOCCOCCNC(=O)[C@@H]4NC5(CCCCC5)[C@@]5(C(=O)Nc6cc(Cl)ccc65)[C@H]4c4cccc(Cl)c4F)cccc3C2=O)C(=O)N1 (stereo not given in full) |  |  |  | Active | 10 nM | 11 nM | Active |  |
| O=C1CCC(N2Cc3c(CCCCNC(=O)[C@@H]4NC5(CCCCC5)[C@@]5(C(=O)Nc6cc(Cl)ccc65)[C@H]4c4cccc(Cl)c4F)cccc3C2=O)C(=O)N1 (stereo not given in full) |  |  |  | Active | 2.5 nM | 2.6 nM | Active | DC50 [8]: 1.1 nM |
| O=C(O)c1ccc(NC(=O)[C@@H]2NC3(CCCCC3)[C@@]3(C(=O)Nc4cc(Cl)ccc43)[C@H]2c2cccc(Cl)c2F)cc1 | 9.5 nM |  |  |  |  |  |  | IC50 [9]: > 3000 nM; IC50 [10]: > 3000 nM; IC50 [11]: > 3000 nM; IC50 [12]: > 3000 nM; IC50 [13]: > 3000 nM; IC50 [14]: > 3000 nM |

Further lines, with some results ahead:

| IC50 [2] | IC50 [3] | SMILES | IC50 [1] | Activity [4] | IC50 [5] | IC50 [6] | Activity [7] | further results |
| --- | --- | --- | --- | --- | --- | --- | --- | --- |
| > 20000 nM | 4.1 nM | O=C1CCC(N2Cc3c(CCCCCNC(=O)[C@@H]4NC5(CCCCC5)[C@@]5(C(=O)Nc6ccccc65)[C@H]4c4ccccc4F)cccc3C2=O)C(=O)N1 (stereo not given in full) | 3.7 nM |  |  |  |  |  |
| > 20000 nM | 48.6 nM | O=C1CCC(N2Cc3c(CCCCCNC(=O)[C@@H]4NC5(CCCCC5)[C@@]5(C(=O)Nc6ccccc65)[C@H]4c4ccccc4)cccc3C2=O)C(=O)N1 (stereo not given in full) | 60.9 nM |  |  |  |  |  |
| > 20000 nM | 22.5 nM | O=C1CCC(N2Cc3c(CCCCCNC(=O)[C@@H]4NC5(CCCCC5)[C@@]5(C(=O)Nc6cc(Cl)ccc65)[C@H]4c4ccccc4)cccc3C2=O)C(=O)N1 (stereo not given in full) | 22.4 nM |  |  |  |  |  |
